In assay [1] the target is T1, Prostaglandin G/H synthase 1 (Ovis aries) (UniProt P05979).
T1 sequence (whole entry): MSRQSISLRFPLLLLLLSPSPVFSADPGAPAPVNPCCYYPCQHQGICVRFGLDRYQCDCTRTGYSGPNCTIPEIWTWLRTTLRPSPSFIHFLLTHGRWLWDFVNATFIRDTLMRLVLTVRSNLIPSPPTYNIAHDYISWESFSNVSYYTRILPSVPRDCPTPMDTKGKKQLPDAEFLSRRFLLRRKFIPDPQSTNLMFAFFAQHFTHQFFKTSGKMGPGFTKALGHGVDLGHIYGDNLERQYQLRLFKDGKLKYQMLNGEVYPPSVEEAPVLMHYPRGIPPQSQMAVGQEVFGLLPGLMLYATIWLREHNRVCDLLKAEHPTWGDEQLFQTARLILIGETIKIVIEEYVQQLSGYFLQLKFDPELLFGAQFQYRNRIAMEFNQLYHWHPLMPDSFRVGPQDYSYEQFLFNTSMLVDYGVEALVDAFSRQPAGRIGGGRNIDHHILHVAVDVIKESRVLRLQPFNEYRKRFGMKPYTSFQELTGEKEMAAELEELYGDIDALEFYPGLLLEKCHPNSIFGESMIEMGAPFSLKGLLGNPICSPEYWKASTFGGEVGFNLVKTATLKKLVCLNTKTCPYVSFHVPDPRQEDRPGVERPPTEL
Nature of the assay: Inhibition of ovine COX1 using fluorometric substrate at 100 uM by fluorescent inhibitor screening assay.

In assay [2] the target is T2, Prostaglandin G/H synthase 2 (Homo sapiens, UniProt P35354).
T2 sequence (P35354 whole entry): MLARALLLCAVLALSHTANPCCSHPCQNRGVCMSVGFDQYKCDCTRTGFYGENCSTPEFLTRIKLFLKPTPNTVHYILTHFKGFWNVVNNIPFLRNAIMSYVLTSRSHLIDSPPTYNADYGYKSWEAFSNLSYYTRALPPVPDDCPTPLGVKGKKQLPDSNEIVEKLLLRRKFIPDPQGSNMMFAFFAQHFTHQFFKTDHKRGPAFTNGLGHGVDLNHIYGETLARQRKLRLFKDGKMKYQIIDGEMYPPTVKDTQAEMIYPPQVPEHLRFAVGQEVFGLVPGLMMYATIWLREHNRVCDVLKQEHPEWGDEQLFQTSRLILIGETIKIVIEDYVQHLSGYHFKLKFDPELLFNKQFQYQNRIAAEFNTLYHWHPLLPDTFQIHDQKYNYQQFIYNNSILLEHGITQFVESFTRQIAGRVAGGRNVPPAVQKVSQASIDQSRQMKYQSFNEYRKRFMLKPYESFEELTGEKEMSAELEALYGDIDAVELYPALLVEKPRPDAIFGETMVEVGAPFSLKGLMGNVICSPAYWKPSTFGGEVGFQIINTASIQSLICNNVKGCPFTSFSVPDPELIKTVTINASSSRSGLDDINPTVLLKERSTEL
Nature of the assay: Inhibition of human recombinant COX2 using fluorometric substrate by fluorescent inhibitor screening assay. Put shortly: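 Human recombinant COX-2 in 100 mM Tris-HCl pH 8.0 with heme and ADHP fluorometric substrate; inhibitor added at final […] (units as printed) from DMSO stocks; reaction started with arachidonic acid, 2 min at room temperature. Resorufin fluorescence read at ex 535/em 590 nm; % inhibition vs no-inhibitor activity; IC50 from concentration–inhibition curve, triplicate determinations.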

The target in assay [3] is T3, Prostaglandin G/H synthase 1 (Ovis aries, UniProt P05979).
T3 sequence (P05979 whole entry): T1 sequence (whole entry)
The assay can be described thus: Inhibition of ovine COX1 using fluorometric substrate by fluorescent inhibitor screening assay. Put shortly: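 Ovine COX-1 in 100 mM Tris-HCl pH 8.0 with heme and ADHP fluorometric substrate; inhibitor from DMSO stock, reaction started by arachidonic acid, 2 min at room temperature. Resorufin fluorescence read at ex 535/em 590 nm; percent inhibition calculated against uninhibited activity; reported as % inhibition at 100 (units as printed).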

Structures are written as SMILES.

Consider 16 compounds from ChEMBL document CHEMBL3352168, “Potent, orally available, selective COX-2 inhibitors based on 2-imidazoline core” (Eur J Med Chem, 2014).

As usually defined, the inhibition is the change of the read-out against control, counted positive when it falls. For orientation: IC50 means the concentration needed to halve the response being measured. On to `Cc1cccc(C2=NCCN2c2ccc(S(C)(=O)=O)cc2)c1`, for which, in assay [1], the inhibition came out at 6%. For the same compound, in assay [2], the half-inhibitory concentration (IC50) is more than 10 µM.
In the same order, the values of `CC1CN(c2ccc(S(C)(=O)=O)cc2)C(c2cccc(Br)c2)=N1` (racemic) are 11.1% and more than 10 µM.
In the same order, the values of `CS(=O)(=O)c1ccc(N2CCN=C2c2ccc(Cl)c(Cl)c2)cc1` are 1.9% and 2.1 µM.
In the same order, the values of `NS(=O)(=O)c1ccc(N2CCN=C2c2cccc(Br)c2)cc1` are 12.9% and 2.9 µM.
In the case of `NS(=O)(=O)c1ccc(N2CCN=C2c2cccc(F)c2)cc1`, the inhibition in assay [1] is -1.4%. The IC50 in assay [2] was determined as 7.2 µM.
The corresponding values for `CS(=O)(=O)c1ccc(N2CCN=C2c2ccc(Cl)c(C(F)(F)F)c2)cc1` are 4.7% and 3.6 µM.
Turning to `COc1cc(C2=NCCN2c2ccc(S(N)(=O)=O)cc2)ccc1F`, the IC50 in assay [2] is more than 10 µM.
For the compound `CC1CN(c2ccc(S(C)(=O)=O)cc2)C(c2ccc(F)cc2)=N1` (racemic), the inhibition in assay [1] was determined as 6.3%. In assay [2], the IC50 is more than 10 µM.
Consider `CC1CN(c2ccc(S(C)(=O)=O)cc2)C(c2ccc(Cl)cc2)=N1` (racemic), for which the inhibition in assay [1] was -5.2%. In addition, in assay [2], the IC50 was more than 10 µM.
Compound `Cc1cn(-c2ccc(S(C)(=O)=O)cc2)c(-c2ccc(Cl)cc2)n1` showed an IC50 in assay [3] of more than 100 µM.
On to `CS(=O)(=O)c1ccc(N2CCN=C2c2cccc(Br)c2)cc1`, for which the inhibition in assay [1] was 12.6%. Besides, the IC50 in assay [2] amounted to 6.8 µM.
In the same order, the values of `CS(=O)(=O)c1ccc(N2CCN=C2c2ccc(Cl)cc2)cc1` are 3.2% and 7.1 µM.
The corresponding values for `COc1ccc(C2=NCCN2c2ccc(S(N)(=O)=O)cc2)cc1F` are -5.5% and 9.5 µM.
In the same order, the values of `COc1ccc(C2=NCCN2c2ccc(S(C)(=O)=O)cc2)cc1Cl` are 1.2% and more than 10 µM.
For `CC1CN(c2ccc(S(N)(=O)=O)cc2)C(c2ccc(F)cc2)=N1` (racemic), in assay [1], the inhibition was determined as 5.5%. In addition, the IC50 in assay [2] is more than 10 µM.
The corresponding values for `COc1ccc(C2=NCCN2c2ccc(S(C)(=O)=O)cc2)cc1F` are -1.6% and more than 10 µM.
